According to ChEMBL document CHEMBL1127441, “Design, synthesis, and neurochemical evaluation of 2-amino-5-(alkoxycarbonyl)-3,4,5,6-tetrahydropyridines and 2-amino-5-(alkoxycarbonyl)-1,4,5,6-tetrahydropyrimidines as M1 muscarinic receptor agonists” (J Med Chem, 1994):

Legend:
[1] = molecular target: T1, Muscarinic acetylcholine receptor M1 (Rattus norvegicus, UniProt P08482); test: (§1) Affinity for muscarinic receptor M1 in rat brain was measured by inhibition of [3H](R)-quinuclidinyl benzilate (QNB) binding; assay type: tissue-based
T1 sequence (P08482 whole entry): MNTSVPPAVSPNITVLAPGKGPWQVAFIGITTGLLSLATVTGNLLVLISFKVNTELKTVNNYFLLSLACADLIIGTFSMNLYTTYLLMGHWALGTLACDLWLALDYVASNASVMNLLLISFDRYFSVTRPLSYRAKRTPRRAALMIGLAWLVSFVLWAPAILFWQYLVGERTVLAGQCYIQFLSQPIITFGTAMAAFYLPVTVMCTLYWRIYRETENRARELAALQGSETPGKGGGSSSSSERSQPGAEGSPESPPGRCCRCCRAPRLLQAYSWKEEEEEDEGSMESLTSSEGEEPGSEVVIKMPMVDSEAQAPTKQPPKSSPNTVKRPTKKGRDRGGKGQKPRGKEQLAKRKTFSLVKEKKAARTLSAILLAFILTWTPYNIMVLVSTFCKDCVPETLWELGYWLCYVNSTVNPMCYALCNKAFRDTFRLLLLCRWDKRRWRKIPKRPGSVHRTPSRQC
Summary of the method: (§2)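 Competition against 50 pM [3H]-(R)-QNB in rat brain membrane suspension, about 10 pM receptors (4 mg/mL protein), 40 mM Na/K phosphate pH 7.4, varying compound concentrations. Incubation 2.0 h at room temperature, then glass fiber filtration and two cold buffer washes. Nonspecific binding with 1000-fold excess atropine. IC50 from Hill plots; mean ± SEM, three independent experiments in triplicate.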

Rattus norvegicus = species on record: Rattus norvegicus; test: Stimulation of phosphoinositide (PI) metabolism in rat cortex at 100 uM; assay type: functional
Summary of the method: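 Rat cerebral cortex slices cross-chopped at 300 μm, preincubated in oxygenated Krebs-Henseleit buffer at 37 °C. Labeled 30 min with 0.3 mM [3H]inositol and 10 mM LiCl, then 45 min with agonist at 100 μM, or buffer for basal. Stopped with CHCl3/MeOH. Total [3H]inositol phosphates isolated on anion-exchange cartridges and counted. Given as % above basal; mean ± SEM, three independent experiments.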

[2] = molecular target: Muscarinic acetylcholine receptor; test: as §1; assay type: tissue-based; summary of the method: as §2
[3] = molecular target: Muscarinic acetylcholine receptor; test: Affinity for muscarinic receptor in rat brain was measured by inhibition of [3H](R)-quinuclidinyl benzilate (QNB) binding; assay type: tissue-based

Row | SMILES | IC50 [1] [µM] | PI metabolism (Rattus norvegicus) [%] | IC50 [2] [µM] | IC50 [3] [µM]
1 | COC(=O)C1CCCC(N)=N1.Cl (stereo unspecified) | 250 | 8.1 | – | –
2 | COC(=O)C1CCN=C(N)N1.Cl (stereo unspecified) | – | – | 4300 | –
3 | CCCOC(=O)C1CCC(N)=NC1.Cl (stereo unspecified) | – | 51 | – | 1.7
4 | COC(=O)C1CCCN=C1N.Cl (stereo unspecified) | 320 | -5.5 | – | –
5 | CC(C)OC(=O)C1CN=C(N)NC1.Cl (stereo unspecified) | – | 23 | – | 29
6 | CCOC(=O)C1CN=CNC1.Cl (stereo unspecified) | – | 150 | – | –
7 | COC(=O)C1CN=CNC1.Cl (stereo unspecified) | – | 110 | – | –
8 | C#CCOC(=O)C1CCC(N)=NC1.Cl (stereo unspecified) | – | 120 | – | 2.3
9 | C[N+](C)(C)CCOC(N)=O.[Cl-] [CARBACHOL] | – | 470 | – | –
10 | CCCOC(=O)C1CN=CNC1.Cl (stereo unspecified) | – | 7.1 | – | –
11 | CCCOC(=O)C1CN=C(N)NC1.Cl (stereo unspecified) | – | 4.3 | – | 4.8
12 | COC(=O)C1CCC(N)=NC1.Cl (stereo unspecified) | – | 260 | – | 10
13 | COC(=O)C1CCN=C(N)C1.Cl (stereo unspecified) | 120 | 9 | – | –
14 | CCOC(=O)C1CN=C(N)NC1.Cl (stereo unspecified) | – | 28 | – | 8.2
15 | C#CCOC(=O)C1CN=C(N)NC1.Cl (stereo unspecified) | – | 150 | – | 31
16 | C#CCOC(=O)C1CN=CNC1.Cl (stereo unspecified) | – | 230 | – | –
17 | CCOC(=O)C1CCC(N)=NC1.Cl (stereo unspecified) | – | 31 | – | 4.3
18 | CC(C)OC(=O)C1CN=CNC1.Cl (stereo unspecified) | – | 7.2 | – | –
19 | COC(=O)C1CN=C(N)NC1.Cl (stereo unspecified) | – | 81 | – | 22
